Legend:
[1] = Antiviral activity against KOS strain of HSV-1 in E6SM cells.; assay type: functional, cell-based, herpes simplex virus
Procedure, shortened: (§1)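 Inhibition of virus-induced cytopathicity. HSV-1 and HSV-2 were tested in E6SM cells; VZV and CMV in HEL cells. Confluent monolayers were inoculated with 100 CCID50 of virus. After 1–2 h adsorption, residual virus was removed and compound was added at serial concentrations (400, 200, 100, ... μg/mL). Cytopathicity was scored once untreated infected controls reached complete CPE.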

[2] = test system: Human immunodeficiency virus 2; experiment: Antiviral activity against HIV-2 (ROD) in CEM (human leukemia) cells.; assay type: functional, organism-based; conditions: ccrf-cem
Procedure, shortened: (§2)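 Human CEM cells (~3 × 10^5 cells/mL) were infected with 100 CCID50 per mL of HIV-1 (IIIB) or HIV-2 (ROD) and seeded into wells containing compound dilutions. After 4 days at 37 °C, syncytium (giant cell) formation was examined microscopically.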

Cytomegalovirus [3] = experiment: Antiviral activity against AD169 strain of cytomegalovirus (CMV) in HEL ([…]) cells.; assay type: functional, organism-based; procedure, shortened: as §1
Human alphaherpesvirus 3 [4] = experiment: Antiviral activity against OKA strain of VZV in HEL ([…]) cells.; assay type: functional, organism-based; design: unit not given here; procedure, shortened: as §1
[5] = Antiviral activity against G strain of HSV-2 in E6SM cells.; assay type: functional, cell-based, herpes simplex virus; procedure, shortened: as §1
CCRF-CEM = experiment: Cytotoxicity against CEM (human lymphoblastic leukemia) cells in vitro.; assay type: functional
[6] = test system: Moloney murine sarcoma virus; experiment: Antiviral activity against murine sarcoma virus; assay type: functional, organism-based
Procedure, shortened: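 Murine C3H/3T3 embryo fibroblasts were seeded at 5 × 10^5 cells/mL. After 24 h, cells were infected with 80 focus-forming units of MSV (from mouse tumours) for 90–120 min at 37 °C. Medium was then replaced by fresh medium containing varied compound concentrations, and MSV-induced transformation was the read-out.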

Cytomegalovirus [7] = experiment: Antiviral activity against Davis strain of cytomegalovirus (CMV) in HEL ([…]) cells.; assay type: functional, organism-based; procedure, shortened: as §1
[8] = test system: Human immunodeficiency virus 1; experiment: Antiviral activity against HIV-1 (IIIB) in CEM (human leukemia) cells.; assay type: functional, organism-based; conditions: ccrf-cem; procedure, shortened: as §2
[9] = Antiviral activity against vaccinia virus in HEL ([…]) cells.; assay type: functional, cell-based
Human alphaherpesvirus 3 [10] = experiment: Antiviral activity against 07/1 strain of VZV in HEL ([…]) cells.; assay type: functional, organism-based; procedure, shortened: as §1
[11] = Antiviral activity against KOS strain of HSV-1; ND=No data; assay type: functional, herpes simplex virus
Procedure, shortened: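 Confluent E6SM cell cultures in 96-well plates were inoculated with 100 CCID50 virus. After 1–2 h adsorption, inoculum was removed and test compound was added at 400, 200, 100, ... µg/mL.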

| SMILES | EC50 [1] [uM ml-1] | EC50 [2] [uM ml-1] | EC50 (Cytomegalovirus [3]) [uM ml-1] | EC50 (Human alphaherpesvirus 3 [4]) | EC50 [5] [uM ml-1] | CC50 (CCRF-CEM) [µM] | EC50 [6] [uM ml-1] | EC50 (Cytomegalovirus [7]) [uM ml-1] | EC50 [8] [uM ml-1] | EC50 [9] [uM ml-1] | EC50 (Human alphaherpesvirus 3 [10]) [uM ml-1] | EC50 [11] [uM ml-1] |
| --- | --- | --- | --- | --- | --- | --- | --- | --- | --- | --- | --- | --- |
| C=CCc1c(N)nc(N)n(CCOCP(=O)(O)O)c1=O | > 1.2 | > 0.3 | > 0.15 | > 0.15 | 0.77 | > 300 | > 1.12 | > 0.15 | > 0.3 | > 1.2 | > 0.15 |  |
| Nc1nc(N)c(CC(=O)O)c(OCCOCP(=O)(O)O)n1 | > 1.2 | > 0.3 | > 0.15 | > 0.15 | > 1.2 | > 300 | 0.046 | > 0.15 | > 0.3 | > 1.2 | > 0.15 |  |
| N#CCc1c(N)nc(N)nc1OCCOCP(=O)(O)O | > 1.2 | > 0.3 | > 0.15 | 0.14 | > 1.2 | > 300 | 0.3 | > 0.15 | > 0.3 | > 1.2 | 0.11 |  |
| Nc1nc(N)c(C2CC2)c(OCCOCP(=O)(O)O)n1 |  | > 0.3 |  |  |  | > 300 | > 1.12 |  | > 0.3 |  |  | > 1.2 |
| Nc1nc(N)c(Cc2ccccc2)c(OCCOCP(=O)(O)O)n1 | > 1.2 | > 0.3 | > 0.15 | > 0.15 |  | > 300 | > 1.12 | > 0.15 | > 0.3 | > 1.2 | > 0.15 |  |
| Nc1nc(N)n(CCOCP(=O)(O)O)c(=O)c1-c1ccccc1 | > 1.2 | > 0.3 | > 0.15 | > 0.15 | > 1.2 | > 300 | > 1.12 | > 0.15 | > 0.3 | > 1.2 | > 0.15 |  |
| C[C@H](Cn1cnc2c(N)ncnc21)OCP(=O)(O)O [TENOFOVIR ANHYDROUS] | > 0.17 | 0.0014 | > 0.17 |  | > 0.17 | 410 | 0.0046 | > 0.17 | 0.0012 | > 0.17 | 0.17 |  |
| Nc1nc(N)n(CCOCP(=O)(O)O)c(=O)c1C1CC1 | > 1.2 | > 0.3 | > 0.15 |  | > 1.2 | > 300 | > 1.12 |  | > 0.3 | > 1.2 | > 0.15 |  |
| N#CCc1c(N)nc(N)n(CCOCP(=O)(O)O)c1=O | > 1.2 | > 0.3 | > 0.15 | > 0.15 | > 1.2 | > 300 | 0.3 | > 0.15 | > 0.3 | > 1.2 | 0.084 |  |
| Nc1nc(N)c(-c2ccccc2)c(OCCOCP(=O)(O)O)n1 | > 1.2 | > 0.3 | > 0.15 | > 0.15 | > 1.2 | > 300 | > 1.12 | > 0.15 | > 0.3 | > 1.2 | > 0.15 |  |
| CCOC(=O)Cc1c(N)nc(N)nc1OCCOCP(=O)(O)O | > 1.2 | 0.078 | > 0.15 | > 0.15 | > 1.2 | > 300 | 0.035 | > 0.15 | > 0.3 | > 1.2 | > 0.15 |  |

Source: ChEMBL document CHEMBL1145896, “5-Substituted-2,4-diamino-6-[2-(phosphonomethoxy)ethoxy]pyrimidines-acyclic nucleoside phosphonate analogues with antiviral activity” (J Med Chem, 2003)
